Source: ChEMBL document CHEMBL1156389, “Aglacins A-D, first representatives of a new class of aryltetralin cyclic ether lignans from Aglaia cordata” (J Nat Prod, 2001)
The source made the active and inactive calls. No cut-off for these calls is given here.

Assays:
HL-60 = test: Cytotoxicity against human HL60 cells at 2 mg/mL to 10 ng/mL by MTT assay; format: functional, cell-based
Method in brief: (§1)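 Antiproliferative MTT assay on the human leukemia line HL-60, the human carcinoma line HELA and the KB line. Compounds were tested over 2 mg/mL to 10 ng/mL, in triplicate.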

HeLa = test: Cytotoxicity against human HeLa cells at 2 mg/mL to 10 ng/mL by MTT assay; format: functional, cell-based; method in brief: as §1

## COc1cc([C@@H]2c3c(cc(OC)c(OC)c3OC)C[C@@H]3COC[C@H]32)cc(OC)c1OC
HL-60
  Activity: inactive
HeLa
  Activity: inactive

## COc1cc([C@H]2c3c(cc(OC)c(OC)c3OC)C(=O)[C@@H]3COC[C@@H]23)cc(OC)c1OC
HL-60
  Activity: inactive
HeLa
  Activity: inactive

## COc1cc([C@@H]2c3c(cc(OC)c(OC)c3OC)[C@H](OC(C)=O)[C@@H]3COC[C@@H]23)cc(OC)c1OC
HL-60
  Activity: inactive
HeLa
  Activity: inactive

## COc1ccc([C@@H]2c3c(cc(OC)c(OC)c3OC)C[C@@H]3COC[C@H]32)cc1OC
HL-60
  Activity: inactive
HeLa
  Activity: inactive
